Assay results from ChEMBL document CHEMBL4819084, “Discovery of 3,5-dimethylisoxazole derivatives as novel, potent inhibitors for bromodomain and extraterminal domain (BET) family” (Bioorg Med Chem, 2021).

Legend:
[1] = tested on: HepG2; assay: Antiproliferative activity against human HepG2 cells assessed as inhibition of cell proliferation at 2 uM incubated for 48 hrs by MTT assay relative to control; assay type: functional
Procedure, shortened: (§1)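 Cryopreserved cells thawed at 37 °C, cultured one day, then seeded at 5000–10,000 cells/well in 96-well plates and left overnight to attach. Compound added at a single concentration or as a gradient series and incubated 48 h. MTT solution added and absorbance read.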

[2] = tested on: MCF7; assay: Antiproliferative activity against human MCF7 cells assessed as inhibition of cell proliferation at 2 uM incubated for 48 hrs by MTT assay relative to control; assay type: functional; procedure, shortened: as §1
[3] = Cytotoxicity against human MCF-10A cells assessed as inhibition of cell proliferation at 2 uM incubated for 48 hrs by MTT assay; assay type: cell-based; procedure, shortened: as §1
[4] = tested on: HCT-116; assay: Antiproliferative activity against human HCT-116 cells assessed as inhibition of cell proliferation at 2 uM incubated for 48 hrs by MTT assay relative to control; assay type: functional; procedure, shortened: as §1
[5] = tested on: U-266; assay: Antiproliferative activity against human U-266 cells assessed as inhibition of cell proliferation at 0.1 uM incubated for 48 hrs by MTT assay relative to control; assay type: functional; procedure, shortened: as §1
[6] = tested on: CT26; assay: Antiproliferative activity against […] assessed as inhibition of cell proliferation at 2 uM incubated for 48 hrs by MTT assay relative to control; assay type: functional; details: Mus musculus; procedure, shortened: as §1
[7] = target: Bromodomain-containing protein 4 (Homo sapiens, UniProt O60885); assay: Inhibition of BRD4-BD1 (unknown origin) preincubated for 15 mins followed by substrate addition and measured after 1 hr
[8] = tested on: CT26; assay: Antiproliferative activity against […] assessed as inhibition of cell proliferation incubated for 48 hrs by MTT assay; assay type: functional, cell-based; details: Mus musculus, CT26, 48 h; procedure, shortened: as §1
[9] = tested on: U-266; assay: Antiproliferative activity against human U-266 cells assessed as inhibition of cell proliferation incubated for 48 hrs by MTT assay; assay type: functional, cell-based; details: U-266, 48 h; procedure, shortened: as §1

Row | Compound | IC50 [7] | IC50 [8] | inhibition at 2 µM [1] | inhibition at 2 µM [2] | inhibition at 48 h, 2 µM [3] | inhibition at 2 µM [4] | inhibition at 0.1 µM [5] | inhibition at 2 µM [6] | IC50 [9]
1 | Cc1noc(C)c1-c1ccc2c(c1)C(c1ccccc1)N(Cc1csc(-c3ccc(F)cc3)n1)C(=O)N2C (stereo unspecified) |  |  | 31.3% | 37.9% | 6.8% | 31.8% | 8.4% | 17% | 
2 | Cc1noc(C)c1-c1ccc2c(c1)C(c1ccccc1)N(Cc1nc(-c3ccccc3)cs1)C(=O)N2C (stereo unspecified) |  |  | 44.5% | 29.1% | 2.7% | 26.7% | 12.7% | 15.5% | 
3 | Cc1nc(-c2ccccc2)sc1CN1C(=O)N(C)c2ccc(-c3c(C)noc3C)cc2C1c1ccccc1 (stereo unspecified) |  |  | 29.2% | 35.1% | 4.9% | 28.3% | 7.19% | 20.1% | 
4 | Cc1nc(-c2ccc(F)cc2)sc1CN1C(=O)N(C)c2ccc(-c3c(C)noc3C)cc2C1c1ccccc1 (stereo unspecified) |  |  | 26.4% | 33.4% | 6.5% | 26% | 10% | 28.8% | 
5 | Cc1noc(C)c1-c1ccc2c(c1)C(c1ccccc1)N(Cc1nc(-c3ccc(F)cc3)cs1)C(=O)N2C (stereo unspecified) |  |  | 41.1% | 27.4% | 8.5% | 33.3% | 12.6% | 16.4% | 
6 | Cc1noc(C)c1-c1ccc2c(c1)C(c1ccccc1)N(Cc1csc(-c3ccccc3)n1)C(=O)N2C (stereo unspecified) |  |  | 34% | 17.5% | 4.4% | 28.4% | 10.4% | 23.5% | 

Second part, led by results:

Row | IC50 [7] | IC50 [8] | Compound | inhibition at 2 µM [1] | inhibition at 2 µM [2] | inhibition at 48 h, 2 µM [3] | inhibition at 2 µM [4] | inhibition at 0.1 µM [5] | inhibition at 2 µM [6] | IC50 [9]
7 | 37 nM |  | Cc1noc(C)c1-c1ccc2c(c1)C(c1ccccc1)N(CCCCCCCC(=O)N1CCN(c3ccc4nnc(Cl)n4n3)CC1)C(=O)N2C (stereo unspecified) | 13.6% | 28.7% | 0.5% | 14.1% | 8.5% | 8.8% | 
8 | 105 nM |  | Cc1noc(C)c1-c1ccc2c(c1)C(c1ccccc1)N(Cc1ncc(-c3ccccc3)o1)C(=O)N2C (stereo unspecified) | 50.6% | 34% | 3.7% | 30% | 15.1% | 21.2% | 
9 | 5.6 nM |  | Cc1noc(C)c1-c1ccc2c(c1)C(c1ccccc1)N(CC(=O)N1CCN(c3ccc4nnc(Cl)n4n3)CC1)C(=O)N2C (stereo unspecified) | 28.5% | 33.4% | 10.9% | 48.9% | 19.8% | 27.5% | 
10 | 13 nM |  | Cc1noc(C)c1-c1ccc2c(c1)C(c1ccccc1)N(CCCCBr)C(=O)N2C (stereo unspecified) |  |  |  |  |  |  | 
11 | 74 nM |  | Cc1noc(C)c1-c1ccc2c(c1)C(c1ccccc1)N(Cc1nnc(-c3ccccc3)s1)C(=O)N2C (stereo unspecified) | 35.2% | 35.7% | 3.3% | 26.9% | 20.3% | 28.1% | 
12 |  | 48300 nM | CCS(=O)(=O)Nc1ccc(Oc2ccc(F)cc2F)c(-c2cn(C)c(=O)c3[nH]ccc23)c1 [MIVEBRESIB] |  |  |  |  |  |  | 2030 nM
13 | 9.2 nM |  | Cc1noc(C)c1-c1ccc2c(c1)C(c1ccccc1)N(CCCCCC(=O)N1CCN(c3ccc4nnc(Cl)n4n3)CC1)C(=O)N2C (stereo unspecified) | 30.7% | 33.6% | 14.7% | 38.4% | 31.3% | 25.1% | 
14 | 58 nM |  | Cc1noc(C)c1-c1ccc2c(c1)C(c1ccccc1)N(Cc1nnc(-c3ccc(F)cc3)o1)C(=O)N2C (stereo unspecified) | 52.8% | 26.7% | 0.7% | 36.6% | 26.8% | 24% | 
